Reference: ChEMBL document CHEMBL4184148 (Bioorg Med Chem Lett, 2017)

Legend:
[1] = system: Serine/threonine-protein kinase B-raf (Homo sapiens), P15056 [V600E]; assay: Binding affinity to human partial length BRAF V600E mutant (S429 to E741 residues) expressed in HEK293 cells at 1 uM by Kinomescan method relative to control; type: cell-based
[2] = target: Rhodopsin kinase GRK7 (Homo sapiens) (UniProt Q8WTQ7); assay: Binding affinity to wild-type human full length GRK7 (M1 to L553 residues) expressed in HEK293 cells at 1 uM by Kinomescan method relative to control; type: cell-based
Summary of the method: (§1)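 Run as one kinome-wide competition binding panel with each compound at a single fixed concentration. Results were plotted as a kinome-wide selectivity map.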

[3] = target: Serine/threonine-protein kinase MRCK beta (Homo sapiens) (UniProt Q9Y5S2); assay: Binding affinity to wild-type human partial length MRCKB (L56 to S417 residues) expressed in Escherichia coli BL21 at 1 uM by Kinomescan method relative to control
[4] = target: Calcium/calmodulin-dependent protein kinase kinase 2 (Homo sapiens) (UniProt Q96RR4); assay: Binding affinity to wild-type human partial length CAMKK2 (D65 to V471 residues) expressed in Escherichia coli BL21 at 1 uM by Kinomescan method relative to control
[5] = target: Myosin light chain kinase family member 4 (Homo sapiens) (UniProt Q86YV6); assay: Binding affinity to wild-type human partial length MYLK4 (V79 to S380 residues) expressed in Escherichia coli BL21 at 1 uM by Kinomescan method relative to control
Sequence of Myosin light chain kinase family member 4 (Homo sapiens) (Q86YV6 whole entry, the tested form may be a part, canonical isoform): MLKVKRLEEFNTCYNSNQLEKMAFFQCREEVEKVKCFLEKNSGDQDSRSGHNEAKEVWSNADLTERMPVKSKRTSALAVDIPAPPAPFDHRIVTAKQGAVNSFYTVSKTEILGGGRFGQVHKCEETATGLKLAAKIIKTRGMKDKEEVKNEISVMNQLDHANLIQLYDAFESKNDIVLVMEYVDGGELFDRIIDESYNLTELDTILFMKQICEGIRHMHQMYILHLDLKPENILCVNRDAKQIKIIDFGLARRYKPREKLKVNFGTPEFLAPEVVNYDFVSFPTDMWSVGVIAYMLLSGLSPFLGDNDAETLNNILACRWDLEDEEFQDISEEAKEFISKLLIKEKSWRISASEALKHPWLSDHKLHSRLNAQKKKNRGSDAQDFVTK

[6] = system: Phosphatidylinositol 4,5-bisphosphate 3-kinase catalytic subunit alpha isoform (Homo sapiens), P42336 [H1047Y]; assay: Binding affinity to human partial length PIK3CA H1047Y mutant (R108 to N1068 residues) expressed in HEK293 cells at 1 uM by Kinomescan method relative to control; type: cell-based
[7] = target: Serine/threonine-protein kinase BRSK2 (Homo sapiens) (UniProt Q8IWQ3); assay: Binding affinity to wild-type human full length BRSK2 (M1 to L674 residues) expressed in Escherichia coli BL21 at 1 uM by Kinomescan method relative to control
[8] = target: Serine/threonine-protein kinase N1 (Homo sapiens) (UniProt Q16512); assay: Binding affinity to wild-type human partial length PKN1 (E598 to C948 residues) expressed in Escherichia coli BL21 at 1 uM by Kinomescan method relative to control
[9] = target: Ephrin type-A receptor 3 (Homo sapiens) (UniProt P29320); assay: Binding affinity to wild-type human partial length EPHA3 (D604 to K889 residues) expressed in Escherichia coli BL21 at 1 uM by Kinomescan method relative to control
[10] = target: Tyrosine-protein kinase ABL1 (Homo sapiens) (UniProt P00519); assay: Binding affinity to wild-type human non-phosphorylated ABL1 (S229 to K512 residues) expressed in HEK293 cells at 1 uM by Kinomescan method relative to control; type: cell-based
Sequence of Tyrosine-protein kinase ABL1 (Homo sapiens) (P00519 whole entry, the tested form may be a part): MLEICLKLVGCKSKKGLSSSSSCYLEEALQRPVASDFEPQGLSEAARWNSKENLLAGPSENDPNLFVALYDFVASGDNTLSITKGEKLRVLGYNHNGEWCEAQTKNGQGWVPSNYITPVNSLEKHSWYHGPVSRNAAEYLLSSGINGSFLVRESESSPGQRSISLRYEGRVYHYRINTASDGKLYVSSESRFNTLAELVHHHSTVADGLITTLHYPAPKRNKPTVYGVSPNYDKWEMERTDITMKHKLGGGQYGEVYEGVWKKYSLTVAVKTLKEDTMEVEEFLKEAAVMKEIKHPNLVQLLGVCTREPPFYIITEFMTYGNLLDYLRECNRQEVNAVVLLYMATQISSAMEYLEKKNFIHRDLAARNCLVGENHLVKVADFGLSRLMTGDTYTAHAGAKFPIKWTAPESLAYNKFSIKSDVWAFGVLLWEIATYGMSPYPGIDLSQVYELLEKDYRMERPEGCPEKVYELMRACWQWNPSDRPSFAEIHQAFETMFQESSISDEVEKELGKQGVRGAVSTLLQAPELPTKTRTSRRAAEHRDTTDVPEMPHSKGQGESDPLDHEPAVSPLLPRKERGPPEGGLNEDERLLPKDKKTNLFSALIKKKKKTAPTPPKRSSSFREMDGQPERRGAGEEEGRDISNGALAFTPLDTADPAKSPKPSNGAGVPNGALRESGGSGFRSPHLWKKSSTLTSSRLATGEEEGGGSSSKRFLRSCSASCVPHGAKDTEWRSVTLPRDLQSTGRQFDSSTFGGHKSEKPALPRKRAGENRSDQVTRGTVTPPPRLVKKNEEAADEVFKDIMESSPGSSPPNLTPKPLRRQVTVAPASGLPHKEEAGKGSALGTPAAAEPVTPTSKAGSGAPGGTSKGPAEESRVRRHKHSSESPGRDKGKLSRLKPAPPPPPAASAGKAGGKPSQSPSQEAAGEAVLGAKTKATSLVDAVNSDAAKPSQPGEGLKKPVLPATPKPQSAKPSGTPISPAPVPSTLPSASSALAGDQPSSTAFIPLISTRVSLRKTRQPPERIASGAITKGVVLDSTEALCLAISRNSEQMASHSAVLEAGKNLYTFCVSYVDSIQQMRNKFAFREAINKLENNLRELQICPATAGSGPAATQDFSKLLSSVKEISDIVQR

[11] = target: Hormonally up-regulated neu tumor-associated kinase (Homo sapiens) (UniProt P57058); assay: Binding affinity to wild-type human partial length HUNK (A31 to K354 residues) expressed in Escherichia coli BL21 at 1 uM by Kinomescan method relative to control
[12] = target: Tyrosine-protein kinase SYK (Homo sapiens) (UniProt P43405); assay: Binding affinity to wild-type human partial length SYK (D354 to N635 residues) expressed in Escherichia coli BL21 at 1 uM by Kinomescan method relative to control
[13] = target: Mitogen-activated protein kinase kinase kinase 5 (Homo sapiens) (UniProt Q99683); assay: Binding affinity to wild-type human partial length ASK1 (E648 to S964 residues) expressed in Escherichia coli BL21 at 1 uM by Kinomescan method relative to control
Summary of the method: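 Kinome-wide competition binding panel run by an outside provider, with each compound tested at a single concentration. Activity is read against the kinase panel.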

[14] = target: Cyclin-dependent kinase 5 (Homo sapiens) (UniProt Q00535); assay: Binding affinity to wild-type human full length CDK5 (M1 to P292 residues) expressed in Escherichia coli BL21 at 1 uM by Kinomescan method relative to control; summary of the method: as §1
[15] = target: Tyrosine-protein kinase TXK (Homo sapiens) (UniProt P42681); assay: Binding affinity to wild-type human partial length TXK (L238 to W527 residues) expressed in Escherichia coli BL21 at 1 uM by Kinomescan method relative to control
[16] = target: Ribosomal protein S6 kinase alpha-4 (Homo sapiens) (UniProt O75676); assay: Binding affinity to wild-type human partial length C-terminal RPS6KA4 kinase domain 2 (M375 to T705 residues) expressed in HEK293 cells at 1 uM by Kinomescan method relative to control; type: cell-based
[17] = target: Mitogen-activated protein kinase 6 (Homo sapiens) (UniProt Q16659); assay: Binding affinity to wild-type human partial length ERK3 (M1 to P413 residues) expressed in Escherichia coli BL21 at 1 uM by Kinomescan method relative to control
[18] = target: Receptor tyrosine-protein kinase erbB-3 (Homo sapiens) (UniProt P21860); assay: Binding affinity to wild-type human partial length ERBB3 (G684 to A987 residues) expressed in HEK293 cells at 1 uM by Kinomescan method relative to control; type: cell-based
[19] = target: TGF-beta receptor type-1 (Homo sapiens) (UniProt P36897); assay: Binding affinity to wild-type human partial length TGFBR1 (D179 to M503 residues) expressed in Escherichia coli BL21 at 1 uM by Kinomescan method relative to control
[20] = target: Serine/threonine-protein kinase PLK3 (Homo sapiens) (UniProt Q9H4B4); assay: Binding affinity to wild-type human partial length PLK3 (A42 to L334 residues) expressed in HEK293 cells at 1 uM by Kinomescan method relative to control; type: cell-based
[21] = system: Phosphatidylinositol 4,5-bisphosphate 3-kinase catalytic subunit alpha isoform (Homo sapiens), P42336 [E542K]; assay: Binding affinity to human partial length PIK3CA E542K mutant (R108 to N1068 residues) expressed in HEK293 cells at 1 uM by Kinomescan method relative to control; type: cell-based
[22] = target: Serine/threonine-protein kinase WNK3 (Homo sapiens) (UniProt Q9BYP7); assay: Binding affinity to wild-type human partial length WNK3 (M1 to D434 residues) expressed in HEK293 cells at 1 uM by Kinomescan method relative to control; type: cell-based
Sequence of Serine/threonine-protein kinase WNK3 (Homo sapiens) (Q9BYP7 whole entry, the tested form may be a part): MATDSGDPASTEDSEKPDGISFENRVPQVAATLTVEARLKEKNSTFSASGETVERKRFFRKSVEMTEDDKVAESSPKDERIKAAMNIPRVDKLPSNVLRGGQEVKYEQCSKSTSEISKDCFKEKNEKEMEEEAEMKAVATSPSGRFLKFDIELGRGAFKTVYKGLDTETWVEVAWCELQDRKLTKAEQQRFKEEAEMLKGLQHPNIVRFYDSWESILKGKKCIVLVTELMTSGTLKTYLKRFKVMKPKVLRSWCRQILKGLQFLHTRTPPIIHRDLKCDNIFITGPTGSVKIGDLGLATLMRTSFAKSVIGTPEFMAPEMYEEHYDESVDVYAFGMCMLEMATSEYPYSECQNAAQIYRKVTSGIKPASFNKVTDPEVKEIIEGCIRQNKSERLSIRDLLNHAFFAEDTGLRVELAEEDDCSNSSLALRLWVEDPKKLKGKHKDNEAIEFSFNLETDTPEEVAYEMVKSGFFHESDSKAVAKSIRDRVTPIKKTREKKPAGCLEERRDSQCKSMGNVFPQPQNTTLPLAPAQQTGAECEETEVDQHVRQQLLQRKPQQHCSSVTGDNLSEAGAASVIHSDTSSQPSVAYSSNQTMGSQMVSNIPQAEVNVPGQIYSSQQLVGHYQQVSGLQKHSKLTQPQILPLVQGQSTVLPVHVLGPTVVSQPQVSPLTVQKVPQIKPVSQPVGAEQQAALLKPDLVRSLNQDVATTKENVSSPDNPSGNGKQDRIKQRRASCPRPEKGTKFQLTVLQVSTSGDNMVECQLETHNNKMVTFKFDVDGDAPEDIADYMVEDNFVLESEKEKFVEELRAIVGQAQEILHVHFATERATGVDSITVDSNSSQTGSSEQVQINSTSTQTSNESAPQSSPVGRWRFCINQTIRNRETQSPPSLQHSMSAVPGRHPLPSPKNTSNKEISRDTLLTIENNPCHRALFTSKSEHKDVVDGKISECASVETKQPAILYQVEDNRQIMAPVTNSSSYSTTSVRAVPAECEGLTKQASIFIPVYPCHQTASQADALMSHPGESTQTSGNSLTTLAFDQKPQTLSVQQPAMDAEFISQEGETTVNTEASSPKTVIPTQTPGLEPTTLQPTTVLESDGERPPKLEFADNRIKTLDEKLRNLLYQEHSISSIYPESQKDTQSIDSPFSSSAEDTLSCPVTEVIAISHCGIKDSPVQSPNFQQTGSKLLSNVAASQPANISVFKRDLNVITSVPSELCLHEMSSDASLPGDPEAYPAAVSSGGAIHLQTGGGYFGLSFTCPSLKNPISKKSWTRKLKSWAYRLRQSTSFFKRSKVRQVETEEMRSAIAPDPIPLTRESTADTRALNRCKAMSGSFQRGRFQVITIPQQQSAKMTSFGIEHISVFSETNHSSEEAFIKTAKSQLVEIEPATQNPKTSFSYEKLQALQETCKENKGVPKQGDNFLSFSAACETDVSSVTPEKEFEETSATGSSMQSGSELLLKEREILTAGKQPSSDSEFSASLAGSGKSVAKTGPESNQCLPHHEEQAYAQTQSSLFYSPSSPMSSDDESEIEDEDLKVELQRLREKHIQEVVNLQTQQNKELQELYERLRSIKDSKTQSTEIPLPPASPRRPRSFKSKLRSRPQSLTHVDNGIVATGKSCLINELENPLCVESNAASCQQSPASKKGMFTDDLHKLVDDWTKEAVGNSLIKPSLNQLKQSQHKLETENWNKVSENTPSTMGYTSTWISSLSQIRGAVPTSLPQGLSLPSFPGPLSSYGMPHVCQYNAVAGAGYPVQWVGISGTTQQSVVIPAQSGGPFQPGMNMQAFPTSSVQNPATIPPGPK

[23] = system: Receptor-type tyrosine-protein kinase FLT3 (Homo sapiens), P36888 [D835Y]; assay: Binding affinity to human partial length FLT3 D835Y mutant (Q580 to Y969 residues) expressed in Escherichia coli BL21 at 1 uM by Kinomescan method relative to control
[24] = target: Serine/threonine-protein kinase VRK2 (Homo sapiens) (UniProt Q86Y07); assay: Binding affinity to wild-type human partial length VRK2 (M1 to T336 residues) expressed in HEK293 cells at 1 uM by Kinomescan method relative to control; type: cell-based
Sequence of Serine/threonine-protein kinase VRK2 (Homo sapiens) (Q86Y07 whole entry, the tested form may be a part): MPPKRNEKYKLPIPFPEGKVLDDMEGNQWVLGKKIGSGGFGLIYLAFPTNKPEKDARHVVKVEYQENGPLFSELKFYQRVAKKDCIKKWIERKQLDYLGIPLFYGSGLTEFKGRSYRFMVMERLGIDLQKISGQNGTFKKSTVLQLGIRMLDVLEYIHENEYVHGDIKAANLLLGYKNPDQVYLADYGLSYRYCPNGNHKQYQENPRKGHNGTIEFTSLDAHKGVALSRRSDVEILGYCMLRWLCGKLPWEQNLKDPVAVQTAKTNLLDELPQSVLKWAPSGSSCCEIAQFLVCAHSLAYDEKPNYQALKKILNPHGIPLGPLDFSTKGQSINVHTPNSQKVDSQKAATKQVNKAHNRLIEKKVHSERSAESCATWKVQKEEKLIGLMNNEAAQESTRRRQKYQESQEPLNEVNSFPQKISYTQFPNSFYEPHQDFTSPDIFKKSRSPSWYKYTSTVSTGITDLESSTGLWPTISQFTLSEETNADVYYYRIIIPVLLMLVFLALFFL

[25] = target: Activin receptor type-1B (Homo sapiens) (UniProt P36896); assay: Binding affinity to wild-type human ACVR1B (S187 to I505 residues) expressed in Escherichia coli BL21 at 1 uM by Kinomescan method relative to control
Sequence of Activin receptor type-1B (Homo sapiens) (P36896 whole entry, the tested form may be a part): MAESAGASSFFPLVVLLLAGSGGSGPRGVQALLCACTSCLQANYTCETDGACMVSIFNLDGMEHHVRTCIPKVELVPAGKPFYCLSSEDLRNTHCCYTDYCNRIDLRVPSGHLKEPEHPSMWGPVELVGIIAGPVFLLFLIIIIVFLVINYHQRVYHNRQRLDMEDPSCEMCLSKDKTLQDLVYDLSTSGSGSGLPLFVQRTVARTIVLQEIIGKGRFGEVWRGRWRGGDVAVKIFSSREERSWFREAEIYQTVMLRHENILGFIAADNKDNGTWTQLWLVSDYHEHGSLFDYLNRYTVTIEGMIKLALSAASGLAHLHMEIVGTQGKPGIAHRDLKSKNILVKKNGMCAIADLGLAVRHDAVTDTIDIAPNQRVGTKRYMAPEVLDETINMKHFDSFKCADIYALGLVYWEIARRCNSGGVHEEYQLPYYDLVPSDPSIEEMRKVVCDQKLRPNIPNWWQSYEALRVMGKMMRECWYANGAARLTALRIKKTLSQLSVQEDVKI

Sequence of Serine/threonine-protein kinase B-raf (Homo sapiens), P15056 [V600E] (P15056 whole entry V600E, the tested form may be a part): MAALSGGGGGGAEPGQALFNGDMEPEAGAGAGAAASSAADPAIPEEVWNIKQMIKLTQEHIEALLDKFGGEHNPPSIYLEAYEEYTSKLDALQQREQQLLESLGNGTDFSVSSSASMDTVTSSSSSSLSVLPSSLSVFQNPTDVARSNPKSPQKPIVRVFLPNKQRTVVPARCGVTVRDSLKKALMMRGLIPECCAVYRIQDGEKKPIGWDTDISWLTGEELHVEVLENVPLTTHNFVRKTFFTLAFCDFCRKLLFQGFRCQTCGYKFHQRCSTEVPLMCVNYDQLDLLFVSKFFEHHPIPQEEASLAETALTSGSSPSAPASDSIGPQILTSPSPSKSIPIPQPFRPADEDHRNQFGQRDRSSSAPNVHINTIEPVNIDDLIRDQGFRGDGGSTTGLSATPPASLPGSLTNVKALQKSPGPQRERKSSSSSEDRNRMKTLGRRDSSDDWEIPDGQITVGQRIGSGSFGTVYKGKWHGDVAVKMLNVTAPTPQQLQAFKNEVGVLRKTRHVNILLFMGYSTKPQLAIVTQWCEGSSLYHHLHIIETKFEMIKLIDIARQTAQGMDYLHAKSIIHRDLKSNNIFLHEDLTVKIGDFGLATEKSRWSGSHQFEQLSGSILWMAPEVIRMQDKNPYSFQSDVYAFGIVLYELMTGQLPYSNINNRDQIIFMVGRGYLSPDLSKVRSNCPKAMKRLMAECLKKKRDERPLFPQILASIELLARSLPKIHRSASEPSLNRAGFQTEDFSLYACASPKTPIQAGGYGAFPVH

In the case of `CCC(=O)Nc1ccc(C(=O)Nc2ccc(Nc3ncc4c(n3)N(C)c3ccc(C)cc3C(=O)N4C)cc2)cc1`, the Activity [1] is reported as 100%, the Activity [2] is reported as 87% and the Activity [3] is reported as 98%. It also gave an Activity [4] of 89%, an Activity [5] of 100% and an Activity [6] of 72%. The Activity [7] was 88%, the Activity [8] was 100% and the Activity [9] was 99%. For the same compound, the Activity [10] was 67%, the Activity [11] was 91% and the Activity [12] was 87%. For the same compound, the Activity [13] was 99%, the Activity [14] was 87% and the Activity [15] was 93%. It also gave an Activity [16] of 51%, an Activity [17] of 81% and an Activity [18] of 85%. The Activity [19] was 97%, the Activity [20] was 83% and the Activity [21] was 76%. The Activity [22] was 100%, the Activity [23] was 77% and the Activity [24] was 61%. For the same compound, the Activity [25] was 100%.
In the case of `C=CC(=O)Nc1ccc(C(=O)Nc2ccc(Nc3ncc4c(n3)N(C)c3ccc(C)cc3C(=O)N4C)cc2)cc1`, the Activity [1] is reported as 94%, the Activity [2] is reported as 93% and the Activity [3] is reported as 96%. For the same compound, the Activity [4] was 92%, the Activity [5] was 100% and the Activity [6] was 62%. The Activity [7] was 98%, the Activity [8] was 82% and the Activity [9] was 100%. It also gave an Activity [10] of 77%, an Activity [11] of 100% and an Activity [12] of 74%. The Activity [13] was 100%, the Activity [14] was 99% and the Activity [15] was 100%. It also gave an Activity [16] of 96%, an Activity [17] of 97% and an Activity [18] of 81%. The Activity [19] was 89%, the Activity [20] was 91% and the Activity [21] was 62%. It also gave an Activity [22] of 100%, an Activity [23] of 83% and an Activity [24] of 100%. It also gave an Activity [25] of 85%.
